Assay results published in ChEMBL document CHEMBL1629690, “Development of hexadecyloxypropyl tenofovir (CMX157) for treatment of infection caused by wild-type and nucleoside/nucleotide-resistant HIV” (Antimicrob Agents Chemother, 2010).

Assays:
[1] = test system: Human immunodeficiency virus 1; experiment: Antiviral activity against HIV1 isolate 056 expressing wild type reverse transcriptase gene by phenosense assay; type: functional, organism-based; settings: Human immunodeficiency virus 1, isolate 056
Procedure, shortened: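 In the PhenoSense recombinant virus assay, virus was tested against increasing drug concentrations. EC50 came from the inhibition curve and was compared with a drug-sensitive reference virus.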

[2] = test system: Human immunodeficiency virus 1; experiment: Antiviral activity against HIV1 isolate 058 harboring reverse transcriptase M41L/D67N/K70R/L210W/T215F/K219Q mutant gene by phenosense assay; type: functional, organism-based; settings: Human immunodeficiency virus 1, isolate 058
Procedure, shortened: (§1)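 Recombinant-virus PhenoSense HIV assay run on a panel of 30 NRTI-resistant HIV-1 mutants and two wild-type viruses. Each virus is tested across increasing drug concentrations to give an inhibition curve and EC50. Fold change is the test recombinant EC50 divided by the EC50 of the drug-sensitive wild-type reference virus.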

[3] = test system: Human immunodeficiency virus 1; experiment: Antiviral activity against HIV1 isolate 060 harboring reverse transcriptase M41L/D67N/K70R/L210W/T215Y/K219E mutant gene by phenosense assay; type: functional, organism-based; settings: Human immunodeficiency virus 1, isolate 060; procedure, shortened: as §1
[4] = test system: Human immunodeficiency virus 1; experiment: Antiviral activity against HIV1 isolate 063 harboring reverse transcriptase M41L/D67N/K70R/M184V/L210W/T215Y/K219E mutant gene by phenosense assay; type: functional, organism-based; settings: Human immunodeficiency virus 1, isolate 063; procedure, shortened: as §1
[5] = test system: Human immunodeficiency virus 1; experiment: Antiviral activity against HIV1 isolate 069 harboring reverse transcriptase D67E/T69SSG/V75M/M184V/L210W/T215Y mutant gene by phenosense assay; type: functional, organism-based; settings: Human immunodeficiency virus 1, isolate 069; procedure, shortened: as §1
[6] = test system: Human immunodeficiency virus 1; experiment: Antiviral activity against HIV1 isolate 166 harboring reverse transcriptase L74V mutant gene obtained as site-directed mutant of NL4-3 by phenosense assay; type: functional, organism-based; settings: Human immunodeficiency virus 1, isolate 166; procedure, shortened: as §1
[7] = test system: Human immunodeficiency virus 1; experiment: Antiviral activity against HIV1 isolate 174 harboring reverse transcriptase M184V mutant gene obtained as site-directed mutant of NL4-3 by phenosense assay; type: functional, organism-based; settings: Human immunodeficiency virus 1, isolate 174; procedure, shortened: as §1
[8] = test system: Human immunodeficiency virus 1; experiment: Antiviral activity against HIV1 isolate 180 harboring reverse transcriptase K65R mutant gene obtained as site-directed mutant of NL4-3 by phenosense assay; type: functional, organism-based; settings: Human immunodeficiency virus 1, isolate 180; procedure, shortened: as §1
[9] = test system: Human immunodeficiency virus 1; experiment: Antiviral activity against HIV1 isolate 188 harboring reverse transcriptase T215Y/M184V mutant gene by phenosense assay; type: functional, organism-based; settings: Human immunodeficiency virus 1, isolate 188; procedure, shortened: as §1
[10] = test system: Human immunodeficiency virus 1; experiment: Antiviral activity against HIV1 isolate 192 harboring reverse transcriptase M41L/T215Y mutant gene by phenosense assay; type: functional, organism-based; settings: Human immunodeficiency virus 1, isolate 192; procedure, shortened: as §1
[11] = test system: Human immunodeficiency virus 1; experiment: Antiviral activity against HIV1 isolate 194 harboring reverse transcriptase M41L/T215Y/M184V mutant gene by phenosense assay; type: functional, organism-based; settings: Human immunodeficiency virus 1, isolate 194; procedure, shortened: as §1
[12] = test system: Human immunodeficiency virus 1; experiment: Antiviral activity against HIV1 isolate 200 harboring reverse transcriptase M41L/L210W/T215Y mutant gene by phenosense assay; type: functional, organism-based; settings: Human immunodeficiency virus 1, isolate 200; procedure, shortened: as §1
[13] = test system: Human immunodeficiency virus 1; experiment: Antiviral activity against HIV1 isolate 201 harboring reverse transcriptase M41L/L210W/T215Y mutant gene by phenosense assay; type: functional, organism-based; settings: Human immunodeficiency virus 1, isolate 201; procedure, shortened: as §1
[14] = test system: Human immunodeficiency virus 1; experiment: Antiviral activity against HIV1 isolate 203 harboring reverse transcriptase M41L/L210W/T215Y/M184V mutant gene by phenosense assay; type: functional, organism-based; settings: Human immunodeficiency virus 1, isolate 203
Procedure, shortened: (§2)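 PhenoSense HIV recombinant virus assay: patient-derived HIV-1 with major NRTI resistance mutations tested against increasing drug concentrations to give inhibition curves. EC50 is the concentration giving 50% inhibition. Fold change is the test recombinant EC50 divided by the EC50 of a drug-sensitive wild-type reference virus. Panel of 30 NRTI-resistant isolates plus two wild-type viruses.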

[15] = test system: Human immunodeficiency virus 1; experiment: Antiviral activity against HIV1 isolate 204 harboring reverse transcriptase M41L/L210W/T215Y/M184V mutant gene by phenosense assay; type: functional, organism-based; settings: Human immunodeficiency virus 1, isolate 204; procedure, shortened: as §2
[16] = test system: Human immunodeficiency virus 1; experiment: Antiviral activity against HIV1 isolate 206 harboring reverse transcriptase D67N/K70R mutant gene by phenosense assay; type: functional, organism-based; settings: Human immunodeficiency virus 1, isolate 206; procedure, shortened: as §2
[17] = test system: Human immunodeficiency virus 1; experiment: Antiviral activity against HIV1 isolate 211 harboring reverse transcriptase D67N/K70R/T215F/K219E/M184V mutant gene by phenosense assay; type: functional, organism-based; settings: Human immunodeficiency virus 1, isolate 211; procedure, shortened: as §2
[18] = test system: Human immunodeficiency virus 1; experiment: Antiviral activity against HIV1 isolate 212 harboring reverse transcriptase L210W/T215Y mutant gene by phenosense assay; type: functional, organism-based; settings: Human immunodeficiency virus 1, isolate 212; procedure, shortened: as §2
[19] = test system: Human immunodeficiency virus 1; experiment: Antiviral activity against HIV1 isolate 217 harboring reverse transcriptase D67N/K70E/M184V mutant gene by phenosense assay; type: functional, organism-based; settings: Human immunodeficiency virus 1, isolate 217; procedure, shortened: as §2
[20] = test system: Human immunodeficiency virus 1; experiment: Antiviral activity against HIV1 isolate 220 harboring reverse transcriptase K70E/M184V mutant gene by phenosense assay; type: functional, organism-based; settings: Human immunodeficiency virus 1, isolate 220; procedure, shortened: as §2
[21] = test system: Human immunodeficiency virus 1; experiment: Antiviral activity against HIV1 isolate 061 harboring reverse transcriptase M41L/D67N/K70R/M184V/L210W/T215Y/K219E mutant gene by phenosense assay relative to wild type; type: functional; procedure, shortened: as §1
[22] = test system: Human immunodeficiency virus 1; experiment: Antiviral activity against HIV1 isolate 063 harboring reverse transcriptase M41L/D67N/K70R/M184V/L210W/T215Y/K219E mutant gene by phenosense assay relative to wild type; type: functional; procedure, shortened: as §1
[23] = test system: Human immunodeficiency virus 1; experiment: Antiviral activity against HIV1 isolate 069 harboring reverse transcriptase D67E/T69SSG/V75M/M184V/L210W/T215Y mutant gene by phenosense assay relative to wild type; type: functional; procedure, shortened: as §1
[24] = test system: Human immunodeficiency virus 1; experiment: Antiviral activity against HIV1 isolate 070 harboring reverse transcriptase 65R/S68G mutant gene by phenosense assay relative to wild type; type: functional; procedure, shortened: as §1
[25] = test system: Human immunodeficiency virus 1; experiment: Antiviral activity against HIV1 isolate 153 harboring reverse transcriptase L74V mutant gene by phenosense assay relative to wild type; type: functional; procedure, shortened: as §1
[26] = test system: Human immunodeficiency virus 1; experiment: Antiviral activity against HIV1 isolate 157 harboring reverse transcriptase L74V/M184V mutant gene by phenosense assay relative to wild type; type: functional; procedure, shortened: as §1
[27] = test system: Human immunodeficiency virus 1; experiment: Antiviral activity against HIV1 isolate 160 harboring reverse transcriptase S68G/V75(I/T)/F77L/Y115F/F116Y /Q151M mutant gene by phenosense assay relative to wild type; type: functional; procedure, shortened: as §1
[28] = test system: Human immunodeficiency virus 1; experiment: Antiviral activity against HIV1 isolate 162 harboring reverse transcriptase A62V/V75I/F77L/Y115F/F116Y/Q151M/M184V mutant gene by phenosense assay relative to wild type; type: functional; procedure, shortened: as §1
[29] = test system: Human immunodeficiency virus 1; experiment: Antiviral activity against HIV1 isolate 166 harboring reverse transcriptase L74V mutant gene obtained as site-directed mutant of NL4-3 by phenosense assay relative to wild type; type: functional; procedure, shortened: as §1
[30] = test system: Human immunodeficiency virus 1; experiment: Antiviral activity against HIV1 isolate 174 harboring reverse transcriptase M184V mutant gene obtained as site-directed mutant of NL4-3 by phenosense assay relative to wild type; type: functional; procedure, shortened: as §1
[31] = test system: Human immunodeficiency virus 1; experiment: Antiviral activity against HIV1 isolate 194 harboring reverse transcriptase M41L/T215Y/M184V mutant gene by phenosense assay relative to wild type; type: functional; procedure, shortened: as §1
[32] = test system: Human immunodeficiency virus 1; experiment: Antiviral activity against HIV1 isolate 203 harboring reverse transcriptase M41L/L210W/T215Y/M184V mutant gene by phenosense assay relative to wild type; type: functional; procedure, shortened: as §2
[33] = test system: Human immunodeficiency virus 1; experiment: Antiviral activity against HIV1 isolate 206 harboring reverse transcriptase D67N/K70R mutant gene by phenosense assay relative to wild type; type: functional; procedure, shortened: as §2
[34] = test system: Human immunodeficiency virus 1; experiment: Antiviral activity against HIV1 isolate 217 harboring reverse transcriptase D67N/K70E/M184V mutant gene by phenosense assay relative to wild type; type: functional; procedure, shortened: as §2

`C[C@H](Cn1cnc2c(N)ncnc21)OCP(=O)(O)O` [TENOFOVIR ANHYDROUS] showed an EC50 [1] of 610 nM, an EC50 [2] of 2700 nM and an EC50 [3] of 3600 nM. It also gave an EC50 [4] of 1700 nM, an EC50 [5] of 3600 nM and an EC50 [6] of 540 nM. It also gave an EC50 [7] of 410 nM, an EC50 [8] of 1600 nM and an EC50 [9] of 620 nM. The EC50 [10] was 1400 nM, the EC50 [11] was 1000 nM and the EC50 [12] was 2200 nM. It also gave an EC50 [13] of 2300 nM, an EC50 [14] of 750 nM and an EC50 [15] of 790 nM. It also gave an EC50 [16] of 2000 nM, an EC50 [17] of 700 nM and an EC50 [18] of 1000 nM. For the same compound, the EC50 [19] was 500 nM, the EC50 [20] was 470 nM and the “fold change (FC)” value [21] was 2.2. For the same compound, the “fold change (FC)” value [22] was 2.2, the “fold change (FC)” value [23] was 4.7 and the “fold change (FC)” value [24] was 1.7. The “fold change (FC)” value [25] was 0.62, the “fold change (FC)” value [26] was 0.29 and the “fold change (FC)” value [27] was 2.3. The “fold change (FC)” value [28] was 1.4, the “fold change (FC)” value [29] was 0.69 and the “fold change (FC)” value [30] was 0.54. The “fold change (FC)” value [31] was 1.3, the “fold change (FC)” value [32] was 0.97 and the “fold change (FC)” value [33] was 2.6. For the same compound, the “fold change (FC)” value [34] was 0.64.

Work on `Cc1cn([C@H]2C=C[C@@H](CO)O2)c(=O)[nH]c1=O` [STAVUDINE] yielded an EC50 [1] of 510 nM, an EC50 [2] of 2200 nM and an EC50 [3] of 2800 nM. It also gave an EC50 [4] of 1400 nM, an EC50 [5] of 6800 nM and an EC50 [6] of 630 nM. For the same compound, the EC50 [7] was 400 nM, the EC50 [8] was 830 nM and the EC50 [9] was 650 nM. It also gave an EC50 [10] of 840 nM, an EC50 [11] of 860 nM and an EC50 [12] of 1200 nM. It also gave an EC50 [13] of 1100 nM, an EC50 [14] of 880 nM and an EC50 [15] of 1100 nM. The EC50 [16] was 780 nM, the EC50 [17] was 790 nM and the EC50 [18] was 940 nM. For the same compound, the EC50 [19] was 420 nM, the EC50 [20] was 390 nM and the “fold change (FC)” value [21] was 2.6. The “fold change (FC)” value [22] was 2.3, the “fold change (FC)” value [23] was 11 and the “fold change (FC)” value [24] was 1.3. The “fold change (FC)” value [25] was 1, the “fold change (FC)” value [26] was 0.71 and the “fold change (FC)” value [27] was 9.3. The “fold change (FC)” value [28] was 7.1, the “fold change (FC)” value [29] was 1.1 and the “fold change (FC)” value [30] was 0.68. For the same compound, the “fold change (FC)” value [31] was 1.5, the “fold change (FC)” value [32] was 1.5 and the “fold change (FC)” value [33] was 1.3. The “fold change (FC)” value [34] was 0.7.
